Most compounds without a hit are left out; they make up all but 1.8% or so of the library.
Cneo AK release: Cryptococcus neoformans lysis via adenylate kinase release; AID 651654; lysis activity, % at 15 µM; C. neoformans lysis, adenylate kinase release luminescence, 4 h; normalised: neutral wells 0, clomiphene wells 100; 360,000 compounds, 0.2% hits;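 active = mean lysis activity across replicates of at least 80%, whatever share of replicates individually reach that level; inactive = mean lysis activity below 80%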
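Signal: Adenylate kinase release luminescence | Assay system: Log-phase Cryptococcus neoformans yeast cells | Input: Cells at 5 × 10^6 per mL | Buffer or medium: Fresh YPD growth medium | Compound: Single dose | Schedule: Static 4 h at 37 °C with compound, 1 h detection | Controls: Clomiphene | Read-out: Luminescence rise reflecting yeast cell lysis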
Efflux pump inh: inhibitors of Candida antifungal efflux pumps expressed in yeast; 330,000 compounds, 0.44% hits; S. cerevisiae Candida pump triplex, Nile Red efflux; inhibition, % at 10 µM; AID 485275;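 active = plate passing quality check with inhibition over a set limit, or well fluorescence over plate mean plus 4 SD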;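 note: Nile Red retained in pooled yeast measured as flow cytometry median fluorescence; 0% = buffer negative control and 100% = Enniatin B positive control; higher means more Nile Red kept so more efflux inhibition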
SUMO Mot1 rescue: blocks SUMOylation pathway, rescuing yeast Mot1-301 growth. AID 2716. S. cerevisiae Mot1-301 growth rescue, ATP luminescence, 38.5C; percent above DMSO median, 100 means doubled. 320,000 compounds, 1% hits. growth rescue, % at 18.8 µM;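 active = every valid replicate shows activation above 250% relative to neutral control wells; inactive = the rest, any valid replicate at or below 250%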;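 note: OY570 slx delta 5 strain wells were the positive control but not used for scaling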
Statin myotox sup: suppression of simvastatin myotoxicity; C2C12 myotubes + simvastatin, ATP luminescence, 48 h; scaled: DMSO 0, geranylgeraniol control 100; rescue of ATP level, % at 7.49 µM; 330,000 compounds, 0.78% hits; AID 602340;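 active = mean ATP rescue above about 67%, or every replicate alone reaching that limit, limit read from the data, passing the limit was not always enough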;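 note: myotubes were challenged with 10 µM simvastatin during compound exposure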
Numbers without * were called inactive; ? = inconclusive; / = not tested or not shown; + = active, no number.

SMILES	Cneo AK release	Efflux pump inh	SUMO Mot1 rescue	Statin myotox sup
COC(=O)CCC(=O)Nc1nnc(C(F)(F)F)s1	6	0	4	7
COc1ccc(Cl)cc1NC(=O)CN(C)CC(=O)Nc1c(C)n(C)n(-c2ccccc2)c1=O	-4	0	281*	-8
CCC(=O)N1CCc2cc(S(=O)(=O)CCC(=O)NCCc3ccccc3)ccc21	6	0	7	4
CN1CCN(c2ccc(NC(=S)NC(=O)c3cccc4c(Br)cccc34)cc2)CC1	2	0	-12	126*
CCOC(=O)c1c(C)[nH]c(C(=O)COC(=O)C2CC(=O)N(Cc3ccccc3)C2)c1C (stereo not given)	0	0	-3	92*
CCN(CC)C(=O)c1scc2c1OCCO2	0	0	-14	120*
N#Cc1ccc(C23CC4(C2)[C@H](CN(Cc2ccc(C(F)(F)F)cc2)[C@@H]4c2ccccc2)C3c2ccccc2)cc1 (stereo not given in full)	135*	0	-15	-1
CC(C)NC(=O)Nc1ccc2c(c1)CC(=O)N([C@@H](C)CO)C[C@H](C)[C@H](CN(C)Cc1ccc3c(c1)OCO3)O2	107*	/	/	-28
O=C(Cc1ccccc1)NCC(=O)OCC(=O)c1ccc(F)cc1	-3	0	1	1
N#C/C(=C/c1ccccc1[N+](=O)[O-])c1nnc2n1CCCCC2	/	0	-1	5
O=c1[nH]c(CN2CCN(c3ccccc3O)CC2)nc2ccccc12	2	0	78	0
Cc1nn(CC(=O)Nc2ccc3c(c2)nc2n3CCOC2)c(=O)c2ccccc12	7	0	61	13
C[C@H]1CCCCO[C@@H](CN(C)C(=O)CCC(F)(F)F)[C@@H](C)CN([C@@H](C)CO)C(=O)c2cc(N(C)C)ccc2O1	-2	/	/	-28
CN1C(=O)c2cc(NS(C)(=O)=O)ccc2OC[C@@H]2O[C@H](CC(=O)NCc3ccccc3)CC[C@@H]21	-2	/	/	2
Oc1ccccc1-c1nc2c3ccccc3c3ccccc3c2[nH]1	-1	0	19	-37
C[C@H]1CN([C@@H](C)CO)C(=O)c2cc(NC(=O)Cc3ccccc3)ccc2O[C@@H]1CN(C)S(=O)(=O)c1cccs1	4	/	/	98*
COc1ccccc1CN1CC(C(=O)N(C)CCc2ccccn2)CCC1=O (stereo not given)	0	/	/	8
COc1ccc(S(=O)(=O)Nc2ccc3c(c2)C(=O)N([C@@H](C)CO)C[C@@H](C)[C@H](CN(C)Cc2ccc(Cl)c(Cl)c2)OCCCC[C@@H](C)O3)cc1	11	/	/	48
CC1=CC(C)(C)N2C(=O)C3(C(C#N)=C(N)Oc4cc(O)ccc43)c3cccc1c32 (stereo not given)	1	0	9	?
Cc1cc(=O)oc2c(CN3CCCCC3)c(O)c(Cl)cc12	-1	0	-7	97*
CCOC(=O)c1c(-c2ccc(C)o2)csc1NC(=O)CN1CCOCC1	-2	0	-13	-6
CC(C)NC(=O)Nc1cccc2c1O[C@H](CN(C)CC1CCCCC1)[C@H](C)CN([C@@H](C)CO)C2=O	-4	/	/	-6
COc1ccc([C@@H]2[C@@H]3C(=O)N(C(C)(C)C)C(=O)[C@@H]3[C@]3(C)C(=O)N(c4cccc(C)c4)C(=O)N23)cc1	-1	0	280*	10
C[C@H]1CN([C@@H](C)CO)C(=O)Cc2cc(NC(=O)C3CCCCC3)ccc2O[C@H]1CN(C)Cc1ccc(-c2ccccc2)cc1	-1	/	/	-7
Cc1ccc(NC(=S)NC(=O)c2cncc(Br)c2)c(C)c1	6	0	4	/
SMILES	Cneo AK release	Efflux pump inh	SUMO Mot1 rescue	Statin myotox sup
COc1cccc(S(=O)(=O)Nc2cccc(C(=O)N3CCCC3)c2)c1	9	-1	0	2
O=C(c1ccc(S(=O)(=O)NCc2ccco2)cc1)N1CCCC1	0	0	-2	2
CCOc1ccc(N2C(=O)CC(SC(=NC)Nc3cccc(F)c3)C2=O)cc1 (stereo not given)	0	0	21	11
COc1cc(C(=O)OCCN2CCOCC2)ccc1O	-1	0	6	108*
COc1ccc(CNC(=O)[C@@H](C)NC(=O)C2CCN(C(=O)[C@@H](N)CCSC)CC2)cc1	0	0	612*	-2
COC(CN(C(=O)CCl)C(C(=O)NC1CCCCC1)c1ccc(Cl)cc1)OC (stereo not given)	1	0	79	71*
COc1cccc(/C=C/c2nc3c(cnn3-c3ccccc3)c(=O)[nH]2)c1	/	0	-16	/
Cc1cc(C)c(NC(=O)c2cc(=O)c3ccccc3o2)c(C)c1	/	0	-4	/
Cc1ccc(NC(=O)C(=S)NCc2ccco2)cc1	1	0	4	135*
CN(C(=O)c1cccc(NC(=O)Cc2cccc(NC(=O)C3CCCN(C(=O)C4CCC4)C3)c2)c1)C1CC1 (stereo not given)	0	/	/	-17
CN(Cc1nc2ccccc2n1C)S(C)(=O)=O	3	0	-22	16
O=S(=O)(NCc1ccco1)c1ccc(S(=O)(=O)N2CCCCC2)cc1	1	0	33	118*
O=C(NCc1nnc(SCC(=O)N2CCN(c3ccccc3)CC2)o1)c1ccco1	-1	0	-18	93*
Cc1ccc(CN2CCNC(=O)C2CC(=O)NC2CCCCCC2)o1 (stereo not given)	0	0	347*	-4
Cc1ccc(S(=O)(=O)NCC(=O)OCC(=O)c2ccc(Cl)s2)cc1	0	4	353*	/
COC(=O)[C@H](CC(C)C)NS(=O)(=O)c1ccccc1	0	0	-5	80*
COc1cccc(CNC(=O)C2CCN(C(=O)N3CC(C)Oc4ccccc43)CC2)c1 (stereo not given)	0	0	17	12
CC(OC(=O)c1ccc(-c2ccc(O)cc2)cc1)C(=O)NC1CCCCC1C (stereo not given)	0	0	750*	-8
Cc1ccc(C2=NOC3(CC(=O)N(c4ccccc4)C3=O)C2)cc1 (stereo not given)	-3	0	-4	76*
CCN(CC(=O)Nc1ccc(NC(C)=O)cc1)C(=O)/C=C/c1c(C)nn(-c2ccc(F)cc2)c1Cl	/	/	/	-16
C[C@@H]1CN([C@@H](C)CO)C(=O)c2cc(NC(=O)Cc3ccccc3)ccc2O[C@@H](C)CCCCO[C@H]1CN(C)C(=O)C1CCCCC1	2	/	/	?
COc1ccc(NC(=O)CSc2nc(C)cs2)c(OC)c1	-1	0	-13	9
CCCNC(=O)N1C[C@H](O)COC[C@@H]2O[C@H](CC(=O)N3CCN(C)CC3)CC[C@H]21	-1	/	/	-14
O=C1CN(C(=O)COC(=O)C23CC4CC(CC(O)(C4)C2)C3)c2ccccc2N1	-3	0	-20	4

From PubChem
